Source: ChEMBL document CHEMBL3259728, “Design, synthesis and biological evaluation of some novel substituted quinazolines as antitumor agents” (2014)

system: IGROV-1; assay: Growth inhibition of human IGROV1 cells at 10 uM after 48 hrs by SRB assay; type: functional; conditions: IGROV-1, 48 h, read-out: GI
In short: (§1)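 NCI-60 primary one-dose screen run at the US NCI, with human tumour lines from nine cancer types. Compound added once at 10^-5 M, followed by 48 h incubation. End point was sulforhodamine B protein staining read spectrophotometrically. Result given as percent growth of treated cells against untreated controls, reported as % growth inhibition.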

Row | SMILES | inhibition of growth at 10 µM [%]
1 | Cc1ccc(-c2nc3ccc(Cl)cc3c(=O)n2/N=C/c2ccccc2)cc1 | 43

system: not listed separately; assay: Growth inhibition of human HCT15 cells at 10 uM after 48 hrs by SRB assay; type: functional; conditions: HCT-15, 48 h, read-out: GI; in short: as §1

Row | SMILES | inhibition of growth at 10 µM [%]
2 | Cc1ccc(-c2nc3ccc(Cl)cc3c(=O)n2/N=C/c2ccccc2)cc1 | 14

system: RPMI-8226; assay: Growth inhibition of human RPMI8226 cells at 10 uM after 48 hrs by SRB assay; type: functional; conditions: RPMI-8226, 48 h, read-out: GI; in short: as §1

Row | SMILES | inhibition of growth at 10 µM [%]
3 | Cc1ccc(-c2nc3ccc(Cl)cc3c(=O)n2/N=C/c2ccccc2)cc1 | 20

system: SK-MEL-2; assay: Growth inhibition of human SK-MEL-2 cells at 10 uM after 48 hrs by SRB assay; type: functional; conditions: SK-MEL-2, 48 h, read-out: GI; in short: as §1

Row | SMILES | inhibition of growth at 10 µM [%]
4 | Cc1ccc(-c2nc3ccc(Cl)cc3c(=O)n2/N=C/c2ccccc2)cc1 | < 10

system: NCI-H322M; assay: Growth inhibition of human NCI-H322M cells at 10 uM after 48 hrs by SRB assay; type: functional; conditions: read-out: GI; in short: as §1

Row | SMILES | inhibition of growth at 10 µM [%]
5 | Cc1ccc(-c2nc3ccc(Cl)cc3c(=O)n2/N=C/c2ccccc2)cc1 | 24

system: not listed separately; assay: Growth inhibition of human UACC62 cells at 10 uM after 48 hrs by SRB assay; type: functional; conditions: UACC-62, 48 h, read-out: GI; in short: as §1

Row | SMILES | inhibition of growth at 10 µM [%]
6 | Cc1ccc(-c2nc3ccc(Cl)cc3c(=O)n2/N=C/c2ccccc2)cc1 | 23

system: SNB-75; assay: Growth inhibition of human SNB75 cells at 10 uM after 48 hrs by SRB assay; type: functional; conditions: SNB-75, 48 h, read-out: GI; in short: as §1

Row | SMILES | inhibition of growth at 10 µM [%]
7 | Cc1ccc(-c2nc3ccc(Cl)cc3c(=O)n2/N=C/c2ccccc2)cc1 | 74

system: not listed separately; assay: Growth inhibition of human NCI-ADR-RES cells at 10 uM after 48 hrs by SRB assay; type: functional; conditions: read-out: GI; in short: as §1

Row | SMILES | inhibition of growth at 10 µM [%]
8 | Cc1ccc(-c2nc3ccc(Cl)cc3c(=O)n2/N=C/c2ccccc2)cc1 | 30

system: Malme-3M; assay: Growth inhibition of human MALME-3M cells at 10 uM after 48 hrs by SRB assay; type: functional; conditions: read-out: GI; in short: as §1

Row | SMILES | inhibition of growth at 10 µM [%]
9 | Cc1ccc(-c2nc3ccc(Cl)cc3c(=O)n2/N=C/c2ccccc2)cc1 | 35

system: T47D; assay: Growth inhibition of human T47D cells at 10 uM after 48 hrs by SRB assay; type: functional; conditions: read-out: GI; in short: as §1

Row | SMILES | inhibition of growth at 10 µM [%]
10 | Cc1ccc(-c2nc3ccc(Cl)cc3c(=O)n2/N=C/c2ccccc2)cc1 | 25

system: NCI-H460; assay: Growth inhibition of human NCI-H460 cells at 10 uM after 48 hrs by SRB assay; type: functional; conditions: NCI-H460, 48 h, read-out: GI; in short: as §1

Row | SMILES | inhibition of growth at 10 µM [%]
11 | Cc1ccc(-c2nc3ccc(Cl)cc3c(=O)n2/N=C/c2ccccc2)cc1 | 23

system: SF-268; assay: Growth inhibition of human SF268 cells at 10 uM after 48 hrs by SRB assay; type: functional; conditions: SF-268, 48 h, read-out: GI; in short: as §1

Row | SMILES | inhibition of growth at 10 µM [%]
12 | Cc1ccc(-c2nc3ccc(Cl)cc3c(=O)n2/N=C/c2ccccc2)cc1 | 40

system: K562; assay: Growth inhibition of human K562 cells at 10 uM after 48 hrs by SRB assay; type: functional; conditions: K562, 48 h, read-out: GI; in short: as §1

Row | SMILES | inhibition of growth at 10 µM [%]
13 | Cc1ccc(-c2nc3ccc(Cl)cc3c(=O)n2/N=C/c2ccccc2)cc1 | < 10

system: HCT-116; assay: Growth inhibition of human HCT116 cells at 10 uM after 48 hrs by SRB assay; type: functional; conditions: HCT-116, 48 h, read-out: GI; in short: as §1

Row | SMILES | inhibition of growth at 10 µM [%]
14 | Cc1ccc(-c2nc3ccc(Cl)cc3c(=O)n2/N=C/c2ccccc2)cc1 | 47

system: SK-MEL-5; assay: Growth inhibition of human SK-MEL-5 cells at 10 uM after 48 hrs by SRB assay; type: functional; conditions: SK-MEL-5, 48 h, read-out: GI; in short: as §1

Row | SMILES | inhibition of growth at 10 µM [%]
15 | Cc1ccc(-c2nc3ccc(Cl)cc3c(=O)n2/N=C/c2ccccc2)cc1 | < 10

system: not listed separately; assay: Growth inhibition of human MOLT4 cells at 10 uM after 48 hrs by SRB assay; type: functional; conditions: MOLT-4, 48 h, read-out: GI; in short: as §1

Row | SMILES | inhibition of growth at 10 µM [%]
16 | Cc1ccc(-c2nc3ccc(Cl)cc3c(=O)n2/N=C/c2ccccc2)cc1 | 18

system: COLO 205; assay: Growth inhibition of human COLO205 cells at 10 uM after 48 hrs by SRB assay; type: functional; conditions: COLO 205, 48 h, read-out: GI
In short: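 NCI primary one-dose screen. A single concentration of 10^-5 M was added to the cell culture, followed by 48 h incubation and an SRB protein-dye endpoint read spectrophotometrically. Results are growth percentage relative to untreated control cells, reported as % growth inhibition.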

Row | SMILES | inhibition of growth at 10 µM [%]
17 | Cc1ccc(-c2nc3ccc(Cl)cc3c(=O)n2/N=C/c2ccccc2)cc1 | 34

system: SN12C; assay: Growth inhibition of human SN12C cells at 10 uM after 48 hrs by SRB assay; type: functional; conditions: read-out: GI; in short: as §1

Row | SMILES | inhibition of growth at 10 µM [%]
18 | Cc1ccc(-c2nc3ccc(Cl)cc3c(=O)n2/N=C/c2ccccc2)cc1 | 32

system: SNB-19; assay: Growth inhibition of human SNB19 cells at 10 uM after 48 hrs by SRB assay; type: functional; conditions: SNB-19, 48 h, read-out: GI; in short: as §1

Row | SMILES | inhibition of growth at 10 µM [%]
19 | Cc1ccc(-c2nc3ccc(Cl)cc3c(=O)n2/N=C/c2ccccc2)cc1 | 25
